# In ChEMBL document CHEMBL1131259, “Synthesis and evaluation of diphenyl phosphonate esters as inhibitors of the trypsin-like granzymes A and K and mast cell tryptase” (J Med Chem, 1998):
# Activity calls are given as the source filed them. The rule behind the calls is not given here.
# Assays:
# Tryptase (Homo sapiens) [1] = biological target: T1, Tryptase (Homo sapiens) (UniProt Q9BZJ3+Q15661+Q9NRR2); assay: Inhibition of mast cell tryptase; assay type: protein assay
# Outline: (§1)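 Human lung mast cell tryptase, high-molecular-weight form, heparin-free, active sites titrated with MUGB. Incubated with inhibitor at 25 °C in 0.1 M Hepes, 10% glycerol, 10 mM heparin, pH 7.5 (7.1% DMSO). […] DMSO controls were run.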
# [2] = biological target: T2, Granzyme A (Rattus norvegicus) (UniProt Q8CJF4); assay: Inhibition of rat granzyme A.
# T2 sequence (whole entry): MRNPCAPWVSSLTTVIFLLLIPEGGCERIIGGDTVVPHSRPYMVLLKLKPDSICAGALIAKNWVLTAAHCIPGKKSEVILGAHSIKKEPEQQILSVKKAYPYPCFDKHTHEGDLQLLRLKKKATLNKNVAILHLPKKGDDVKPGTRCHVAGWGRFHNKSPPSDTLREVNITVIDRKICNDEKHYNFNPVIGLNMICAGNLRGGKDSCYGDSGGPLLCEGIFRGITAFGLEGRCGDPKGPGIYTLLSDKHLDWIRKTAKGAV
# Outline: (§2)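 Recombinant human and rat granzyme A, incubated with inhibitor (1.0–450 μM) at 25 °C in 0.1 M Hepes, 0.01 M CaCl2, pH 7.5 (7.6% DMSO). Timed aliquots were read for residual activity on Cbz-Arg-SBzl with DTNB at 405 nm. k_obs came from ln vt/vo vs time over 5–10 points and 2–3 half-lives, two k_obs per inhibitor. DMSO controls were run.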
# [3] = biological target: T3, Granzyme K (Rattus norvegicus) (UniProt P49864); assay: Compound was evaluated to inhibit rat granzyme K; No inhibition
# T3 sequence (whole entry): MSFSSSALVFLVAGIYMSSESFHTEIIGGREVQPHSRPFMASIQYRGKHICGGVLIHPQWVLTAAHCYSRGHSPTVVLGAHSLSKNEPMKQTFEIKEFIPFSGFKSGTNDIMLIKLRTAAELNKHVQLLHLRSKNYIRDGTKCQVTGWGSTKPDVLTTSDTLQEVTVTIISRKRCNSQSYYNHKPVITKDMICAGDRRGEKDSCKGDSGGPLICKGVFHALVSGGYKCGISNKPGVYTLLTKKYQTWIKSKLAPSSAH
# Outline: (§3)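 Native rat granzyme K, purified by size-exclusion in 1 M NaCl then MonoS cation exchange. Incubated with inhibitor (1.0–450 μM) at 25 °C in 0.1 M Hepes, 0.01 M CaCl2, pH 7.5 (7.1% DMSO). Timed aliquots were read for residual activity on Cbz-Arg-SBzl with DTNB at 405 nm. k_obs came from ln vt/vo vs time, one or two per inhibitor. For no-inhibition lines, none was seen after 25 min.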
# [4] = biological target: T4, Serine protease 1 (Bos taurus) (UniProt P00760); assay: Inhibition of bovine trypsin
# T4 sequence (whole entry): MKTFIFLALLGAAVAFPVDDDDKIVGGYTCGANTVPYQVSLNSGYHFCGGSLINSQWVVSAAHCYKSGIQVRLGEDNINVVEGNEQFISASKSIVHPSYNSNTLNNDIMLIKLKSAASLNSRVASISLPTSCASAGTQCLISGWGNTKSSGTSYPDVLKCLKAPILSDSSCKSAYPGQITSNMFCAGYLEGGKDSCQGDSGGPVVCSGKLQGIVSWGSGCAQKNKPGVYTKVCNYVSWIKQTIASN
# Outline: (§4)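 Irreversible inhibition assayed by incubation at 25 °C in 0.1 M Hepes, 0.01 M CaCl2, pH 7.5 (2% DMSO), inhibitor 1.0–450 μM. Timed aliquots were read for residual activity on Cbz-Arg-SBzl with DTNB at 410 nm. Pseudo-first-order k_obs came from ln vt/vo vs time, using 5–10 points over 2–3 half-lives, three k_obs per inhibitor. DMSO-only controls were run. For no-inhibition lines, none was seen after 25 min.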
# [5] = biological target: T5, Granzyme A (Homo sapiens) (UniProt P12544); assay: Inhibition of human granzyme A; outline: as §2
# T5 sequence (whole entry): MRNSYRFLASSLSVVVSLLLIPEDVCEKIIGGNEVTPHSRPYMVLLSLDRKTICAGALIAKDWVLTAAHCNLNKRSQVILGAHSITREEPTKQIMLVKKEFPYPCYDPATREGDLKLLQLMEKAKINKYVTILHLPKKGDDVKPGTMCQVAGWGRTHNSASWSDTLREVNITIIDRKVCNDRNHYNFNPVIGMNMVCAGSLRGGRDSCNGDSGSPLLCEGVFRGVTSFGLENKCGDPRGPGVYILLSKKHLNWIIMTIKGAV
# [6] = biological target: T3, Granzyme K (Rattus norvegicus); assay: Inhibition of rat granzyme K; outline: as §3
# Tryptase (Homo sapiens) [7] = biological target: T1, Tryptase (Homo sapiens); assay: Compound was evaluated to inhibit mast cell tryptase; No inhibition; assay type: protein assay; outline: as §1
# [8] = biological target: T4, Serine protease 1 (Bos taurus); assay: Compound was evaluated to inhibit bovine trypsin; No inhibition; outline: as §4
# Tryptase (Homo sapiens) [9] = biological target: T1, Tryptase (Homo sapiens); assay: Compound was evaluated to inhibit mast cell tryptase.; assay type: protein assay; conditions: concentration not given here; outline: as §1
# [10] = biological target: T3, Granzyme K (Rattus norvegicus); assay: Compound was evaluated to inhibit rat granzyme K;No inhibition; outline: as §3
SMILES,kobs/[I] (second-order inhibition rate constant) (Tryptase (Homo sapiens) [1]) [M⁻¹ s⁻¹],K obs / 1 [2] [M⁻¹ s⁻¹],K obs / 1 [3],K obs / 1 [4] [M⁻¹ s⁻¹],kobs/[I] (second-order inactivation rate constant) [5] [M⁻¹ s⁻¹],kobs/[I] (second-order inactivation rate constant) [6] [M⁻¹ s⁻¹],K obs / 1 (Tryptase (Homo sapiens) [7]),K obs / 1 [8],inhibition (Tryptase (Homo sapiens) [9]) [%],K obs / 1 [10]
C[C@H](NC(=O)OCc1ccccc1)C(=O)NC(c1ccc(C(N)N)cc1)P(=O)(Oc1ccccc1)Oc1ccccc1 (stereo not given in full),0.8,1270,inactive,1850,1670,–,–,–,–,–
N=C(N)c1ccc(C(NC(=O)/C=C/c2cccnc2)P(=O)(Oc2ccccc2)Oc2ccccc2)cc1 (stereo not given),–,1,–,–,5,3,inactive,inactive,–,–
C[C@H](NC(=O)[C@@H](CCCCNC(=O)OC(C)(C)C)NC(=O)OCc1ccccc1)C(=O)NC(c1ccc(C(N)N)cc1)P(=O)(Oc1ccccc1)Oc1ccccc1 (stereo not given in full),8.5,–,inactive,3100,110,–,–,–,–,–
N=C(N)c1ccc(C(NC(=O)[C@@H]2CCCN2C(=O)c2cccc(Oc3ccccc3)c2)P(=O)(Oc2ccccc2)Oc2ccccc2)cc1 (stereo not given in full),–,–,inactive,4080,330,–,–,–,7,–
NC(N)c1ccc(C(NS(=O)(=O)c2cccc3ccccc23)P(=O)(Oc2ccccc2)Oc2ccccc2)cc1 (stereo not given),10,30,inactive,170,330,–,–,–,–,–
NCCCC(NC(=O)OCc1ccccc1)P(=O)(Oc1ccccc1)Oc1ccccc1 (stereo not given),–,–,inactive,–,0.6,–,inactive,inactive,–,–
C[C@H](NC(=O)[C@@H](CCCCN)NC(=O)OCc1ccccc1)C(=O)NC(c1ccc(C(N)N)cc1)P(=O)(Oc1ccccc1)Oc1ccccc1 (stereo not given in full),2,–,inactive,3140,90,–,–,–,–,–
CC(C)C[C@H](NC(=O)OCc1ccccc1)C(=O)NC(c1ccc(C(=N)N)cc1)P(=O)(Oc1ccccc1)Oc1ccccc1 (stereo not given in full),0.3,–,–,50,6.3,–,–,–,–,inactive
N=C(N)c1ccc(C(NC(=O)[C@H](Cc2ccccc2)NC(=O)OCc2ccccc2)P(=O)(Oc2ccccc2)Oc2ccccc2)cc1 (stereo not given in full),–,8,–,17,14,13,–,–,5,–
